Source: ChEMBL document CHEMBL1145048, “Functionalized glycomers as growth inhibitors and inducers of apoptosis in human glioblastoma cells” (J Med Chem, 2003)

Legend:
[1] = Glycomer activity determined as growth inhibition of human glioblastoma LNZ308 cells; format: functional, cell-based
Procedure, shortened: (§1)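 Cells grown 24 h with FCS, then 24 h without FCS, then exposed to glycomers at increasing concentrations in serum-free medium for 24 h. MTT at 0.2 mg/mL was added for the last 2 h, formazan was dissolved in 0.1 N HCl/2-propanol and read at 540 nm. Growth inhibition = treated/control MTT reduction. IC50 is the concentration giving 50% inhibition from dose–response curves. Triplicate, mean ± SD.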

[2] = Glycomer activity determined as growth inhibition of human glioblastoma LN18 cells; format: functional, cell-based; procedure, shortened: as §1
[3] = Efficacy index was evaluated as ratio of apoptosis index to MTT reduction for human glioblastoma LN18 cells at 4.5 uM concentration; format: functional, cell-based
Procedure, shortened: (§2)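 Cells grown 24 h with FCS, then deprived of FCS for 10 h, then exposed to glycomers for 12 h. In adherent cells, MTT reduction (540 nm), [3H]-thymidine incorporation (cpm) and nucleosome-fragment apoptosis index (treated vs control) were measured. Efficacy index = ratio of thymidine incorporation or apoptosis index to MTT reduction.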

[4] = Apoptosis index was determined against human glioblastoma LN18 cells at concentration of 11 uM after total exposure time of 15 hours; format: functional, cell-based
Procedure, shortened: (§3)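 Cells seeded to half confluence in DMEM-10% FCS for 24 h, then held 24 h without FCS before glycomer addition in serum-free medium. At the end of the incubation, histone-associated DNA fragments (mono- and oligonucleosomes) in still-adherent cells were measured by photometric ELISA (absorbance 405 nm). Apoptosis index = absorbance of treated / untreated wells, untreated set at 1.00. Done in triplicate.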

[5] = Efficacy index was evaluated as ratio of apoptosis index to MTT reduction for human glioblastoma LNZ308 cells at 4.5 uM concentration; format: functional, cell-based; procedure, shortened: as §2
[6] = Efficacy index was evaluated as ratio of inhibition of DNA synthesis (3HT incorporation) to inhibition of growth(MTT) for human glioblastoma LN18 cells at 4.5 uM concentration; format: functional, cell-based; procedure, shortened: as §2
[7] = Efficacy index was evaluated as ratio of apoptosis index to MTT reduction for human glioblastoma LN18 cells at 11.3 uM concentration; format: functional, cell-based; procedure, shortened: as §2
[8] = Efficacy index was evaluated as ratio of inhibition of DNA synthesis (3HT incorporation) to inhibition of growth(MTT) for human glioblastoma LN18 cells at 11.3 uM concentration; format: functional, cell-based; procedure, shortened: as §2
[9] = Apoptosis index was determined against human glioblastoma LNZ308 cells at concentration of 11 uM after total exposure time of 15 hours; format: functional, cell-based; procedure, shortened: as §3
[10] = Efficacy index was evaluated as ratio of inhibition of DNA synthesis (3HT incorporation) to inhibition of growth(MTT) for human glioblastoma LN18 cells at 0 uM concentration; format: functional, cell-based; procedure, shortened: as §2
[11] = Efficacy index was evaluated as ratio of apoptosis index to MTT reduction for human glioblastoma LN18 cells at 0 uM concentration; format: functional, cell-based; procedure, shortened: as §2
[12] = Efficacy index was evaluated as ratio of apoptosis index to MTT reduction for human glioblastoma LN18 cells at 22.5 uM concentration; format: functional, cell-based; procedure, shortened: as §2
[13] = Efficacy index was evaluated as ratio of inhibition of DNA synthesis (3HT incorporation) to inhibition of growth(MTT) for human glioblastoma LNZ308 cells at 22.5 uM concentration; format: functional, cell-based; procedure, shortened: as §2
[14] = Efficacy index was evaluated as ratio of apoptosis index to MTT reduction for human glioblastoma LNZ308 cells at 11.3 uM concentration; format: functional, cell-based; procedure, shortened: as §2
[15] = Efficacy index was evaluated as ratio of inhibition of DNA synthesis (3HT incorporation) to inhibition of growth(MTT) for human glioblastoma LN18 cells at 22.5 uM concentration; format: functional, cell-based; procedure, shortened: as §2
[16] = Efficacy index was evaluated as ratio of inhibition of DNA synthesis (3HT incorporation) to inhibition of growth(MTT) for human glioblastoma LNZ308 cells at 11.3 uM concentration; format: functional, cell-based; procedure, shortened: as §2
[17] = Efficacy index was evaluated as ratio of apoptosis index to MTT reduction for human glioblastoma LNZ308 cells at 0 uM concentration; format: functional, cell-based; procedure, shortened: as §2
[18] = Efficacy index was evaluated as ratio of apoptosis index to MTT reduction for human glioblastoma LNZ308 cells at 22.5 uM concentration; format: functional, cell-based; procedure, shortened: as §2
[19] = Apoptosis index was determined against human glioblastoma LN18 cells at concentration of 25 uM after total exposure time of 24 hours; format: functional, cell-based; procedure, shortened: as §3
[20] = Apoptosis index was determined against human glioblastoma LNZ308 cells at concentration of 25 uM after otal exposure time of 24 hours; format: functional, cell-based; procedure, shortened: as §3
[21] = Apoptosis index was determined against human glioblastoma LNZ308 cells at 16 uM and total exposure time of 10 hours; format: functional; procedure, shortened: as §3
[22] = Efficacy index was evaluated as ratio of inhibition of DNA synthesis (3HT incorporation) to inhibition of growth(MTT) for human glioblastoma LNZ308 cells at 0 uM concentration; format: functional, cell-based; procedure, shortened: as §2
[23] = Efficacy index was evaluated as ratio of inhibition of DNA synthesis (3HT incorporation) to inhibition of growth(MTT) for human glioblastoma LNZ308 cells at 4.5 uM concentration; format: functional, cell-based; procedure, shortened: as §2
[24] = Apoptosis index was determined against human glioblastoma LN18 cells at 16 uM after total exposure of 10 hours; format: functional; procedure, shortened: as §3

## C=CCOC1C(O)C(CNS(=O)(=O)c2cccc(C(F)(F)F)c2)OC(Oc2ccc(I)cc2)C1OC(=O)C(C)C (configuration not stated)
[1]; Homo sapiens, LNZ308
  IC50: 7.5 µM
[2]; Homo sapiens, LN-18
  IC50: 12.5 µM

## C=CCOC1C(O)C(CNS(=O)(=O)c2cccc(C(F)(F)F)c2)OC(Oc2ccc(I)cc2)C1OC(=O)CCC (stereo in doubt; 10b)
[1]; Homo sapiens, LNZ308
  IC50: 17.5 µM
[2]; ln18
  IC50: 6.5 µM

## C=CCO[C@H]1[C@H](O)[C@H](COCc2ccccc2)O[C@@H](Oc2ccc(I)cc2)[C@H]1OC(=O)C(C)C
[1]; Homo sapiens, LNZ308
  IC50: > 50 µM
[2]; Homo sapiens, LN-18
  IC50: > 50 µM

## C=CCOC1C(O)C(CNS(=O)(=O)c2cccc(C(F)(F)F)c2)OC(Oc2ccc(I)cc2)C1OC(=O)CC (configuration not stated)
[3]
  Efficacy index: 0.88
[4]
  Apoptosis index: 0.98
[5]
  Efficacy index: 0.72
[6]
  Efficacy index: 3.11
[7]
  Efficacy index: 1.63
[8]
  Efficacy index: 0.07
[9]
  Apoptosis index: 1.45
[10]
  Efficacy index: 16.2
[11]
  Efficacy index: 0.93
[12]
  Efficacy index: 8.43
[13]
  Efficacy index: 0.35
[14]
  Efficacy index: 1.81
[15]
  Efficacy index: 0.47
[16]
  Efficacy index: 0.64
[17]
  Efficacy index: 0.95
[18]
  Efficacy index: 6.18

## CCCC(=O)O[C@@H]1[C@H](Oc2ccc(I)cc2)O[C@@H](COS(=O)(=O)c2cccc(C(F)(F)F)c2)[C@@H](O)[C@@H]1OC
[1]; Homo sapiens, LNZ308
  IC50: 22 µM
[2]; Homo sapiens, LN-18
  IC50: 26 µM

## C=CCO[C@@H]1[C@H](OC(=O)CC)[C@H](Oc2ccc(I)cc2)O[C@@H](COS(=O)(=O)c2cccc(C(F)(F)F)c2)[C@H]1OCc1ccc(OC)cc1
[1]; Homo sapiens, LNZ308
  IC50: > 50 µM
[2]; Homo sapiens, LN-18
  IC50: > 50 µM

## C=CCO[C@H]1[C@H](O)[C@H](COS(=O)(=O)c2cccc(C(F)(F)F)c2)O[C@@H](Oc2ccc(I)cc2)[C@H]1OC(C)=O
[1]; Homo sapiens, LNZ308
  IC50: 13 µM
[2]; Homo sapiens, LN-18
  IC50: 12.5 µM

## C=CCO[C@H]1[C@H](O)[C@H](COS(=O)(=O)c2cccc(C(F)(F)F)c2)O[C@@H](Oc2ccc(I)cc2)[C@H]1OC(=O)CCC (stereo in doubt; 8c) [listing 1 of 2 here]
[19]
  Apoptosis index: 0.44
[20]
  Apoptosis index: 0.41

## C=CCO[C@H]1[C@H](O)[C@H](COCc2ccccc2)O[C@@H](Oc2ccc(Br)cc2)[C@H]1OC(=O)CCC
[1]; Homo sapiens, LNZ308
  IC50: > 50 µM
[2]; Homo sapiens, LN-18
  IC50: > 50 µM

## CCCC(=O)O[C@@H]1[C@H](Oc2ccc(I)cc2)O[C@@H](COCc2ccccc2)[C@@H](O)[C@@H]1OCCO
[1]; Homo sapiens, LNZ308
  IC50: > 50 µM
[2]; Homo sapiens, LN-18
  IC50: > 50 µM

## C=CCO[C@H]1[C@H](O)[C@H](COS(=O)(=O)c2cccc(C(F)(F)F)c2)O[C@@H](Oc2ccc(I)cc2)[C@H]1OC(=O)CC
[3]
  Efficacy index: 1.19
[5]
  Efficacy index: 0.99
[6]
  Efficacy index: 4.87
[7]
  Efficacy index: 3.51
[21]
  Apoptosis index: 8.97
[1]; Homo sapiens, LNZ308
  IC50: 11.5 µM
[8]
  Efficacy index: 0.23
[10]
  Efficacy index: 16.2
[11]
  Efficacy index: 0.93
[12]
  Efficacy index: 9.6
[22]
  Efficacy index: 9.79
[13]
  Efficacy index: 0.24
[14]
  Efficacy index: 2.03
[23]
  Efficacy index: 5
[15]
  Efficacy index: 0.3
[24]
  Apoptosis index: 3.82
[2]; Homo sapiens, LN-18
  IC50: 7 µM
[16]
  Efficacy index: 1.23
[17]
  Efficacy index: 0.95
[18]
  Efficacy index: 5.09

## C=CCO[C@H]1[C@H](O)[C@H](COCc2ccccc2)O[C@@H](Oc2ccc(OC)cc2)[C@H]1OC(C)=O
[1]; Homo sapiens, LNZ308
  IC50: > 50 µM
[2]; Homo sapiens, LN-18
  IC50: > 50 µM

## C=CCO[C@H]1[C@H](O)[C@H](COS(=O)(=O)c2cccc(C(F)(F)F)c2)O[C@@H](Oc2ccc(I)cc2)[C@H]1OC(=O)CCC (stereo in doubt; 8c) [listing 2 of 2 here]
[1]; lnz308
  IC50: 41 µM
[2]; ln18
  IC50: 43 µM

## C=CCO[C@H]1[C@@H](O)[C@H](COCc2ccccc2)O[C@@H](Oc2ccc(I)cc2)[C@H]1OC(=O)CCC
[1]; Homo sapiens, LNZ308
  IC50: 37 µM
[2]; Homo sapiens, LN-18
  IC50: 20 µM

## CCCO[C@H]1[C@H](O)[C@H](COS(=O)(=O)c2cccc(C(F)(F)F)c2)O[C@@H](Oc2ccccc2)[C@H]1OC(=O)CCC
[1]; Homo sapiens, LNZ308
  IC50: > 50 µM
[2]; Homo sapiens, LN-18
  IC50: > 50 µM
